Bioassay records as filed in PubChem BioAssay.
CSC inhib: cancer stem cell viability inhibitors, primary screen, luminescence | cancer stem cell-like cells viability | inhibition, % at 7.5 µM | 300,000 tested, 1.1% active | AID 2717, 2010; in the data active = inhibition above about 75%; tested in HMLE shEcad cells
MC4R antag cAMP: MC4R antagonists of cAMP signaling, primary screen, cell-based, TR-FRET, antagonist arm of biased-ligand search. MC4R-expressing cells, MTII-stimulated cAMP, LANCE TR-FRET. inhibition, % at 6.5 µM. 360,000 tested, 0.48% active;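 active = inhibition above its plate's cutoff, the mean of tested wells on that plate plus 3 SD, cut at about 29% in these data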;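 note: 0% = Melanotan II alone and 100% = Melanotan II plus saturating MCL0020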
Target sequence (P32245 whole entry, looked up): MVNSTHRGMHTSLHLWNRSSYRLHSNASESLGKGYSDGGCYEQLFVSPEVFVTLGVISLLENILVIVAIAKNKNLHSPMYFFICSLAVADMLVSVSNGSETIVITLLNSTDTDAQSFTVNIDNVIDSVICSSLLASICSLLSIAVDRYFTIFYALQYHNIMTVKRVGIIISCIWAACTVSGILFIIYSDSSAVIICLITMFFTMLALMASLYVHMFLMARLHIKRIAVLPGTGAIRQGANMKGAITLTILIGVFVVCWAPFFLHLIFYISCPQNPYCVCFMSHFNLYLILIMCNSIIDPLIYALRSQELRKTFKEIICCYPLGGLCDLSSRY
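material = U2OS cells stably expressing human melanocortin 4 receptor (MC4R) | also added = Melanotan II challenge | dosing = single nominal compound dose of 6.5 µM | detection = TR-FRET with Eu-cAMP and labeled anti-cAMP, 671 nm | replication = singlicate | timing = compound 30 min, challenge 1 h, detection 1 h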
Beta apoptosis: inhibitors of cytokine-induced beta cell apoptosis, primary screen, luminescence. protection from apoptosis, % (test concentration not listed). INS-1E cytokine-induced death, ATP luminescence, 48 h; percent of positive-control rescue, neutral wells zero. 300,000 tested, 0.8% active;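 active = Every replicate reaches about 75%, or at least half do and their mean reaches it too, limit read from the data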;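 note: 0% = cytokine-treated negative control wells and 100% = positive control rescue; higher means more ATP so stronger rescue from cytokine killing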
ANO1 block: TMEM16A chloride channel inhibitors, primary screen, cell-based, HTS | Anoctamin-1 (Mus musculus), Q8BHY3 | HEK293 TMEM16A/YFP iodide influx fluorescence, ionomycin | normalized B-score (activity score, 25-100; higher = stronger inhibition) at 10 µM | 310,000 tested, 1.2% active;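 active = ratio plate-corrected score three or more library SD toward inhibition, starting fluorescence score within five deviations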;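 note: score derived from kinetic fluorescence span divided by baseline fluorescence per well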
TMEM16A act: TMEM16A chloride channel activators or potentiators, primary screen, cell-based, HTS | Anoctamin-1 (Mus musculus), Q8BHY3 | HEK293 TMEM16A/YFP-H148Q/I152L, iodide quench fluorescence; active compounds read low | B-score at 10 µM | 340,000 tested, 0.3% active | AID 623877, 2012;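 active = fluorescence-ratio B-score plate-corrected deviation score at least 3 library SD below zero, with starting fluorescence score within 5 deviations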;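 note: channel opened by trigger with iodide after compound preincubation; score built on the fluorescence ratio of max minus min over baseline; more negative score means more quench and so TMEM16A activation or potentiation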
MC4R ag barr: MC4R agonists recruiting beta-arrestin, primary screen, cell-based, luminescence, agonist arm of biased-ligand search. U2OS MC4R beta-arrestin complementation; percent of melanotan II response, DMSO zero. Melanocortin receptor 4 (Homo sapiens), P32245. 360,000 tested, 0.98% active. activation, % at 8.9 µM. AID 540308, 2011;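 active = activation above a per-plate cutoff, the mean activation of sample wells on that plate plus 3 SD, cut at about 8% in these data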
An asterisk follows results filed as active; i = inactive; . = not tested or not shown. This is a sample that favours compounds with a hit; in the whole collection about 3.8% have one here.

SMILES	CSC inhib	MC4R antag cAMP	Beta apoptosis	ANO1 block	TMEM16A act	MC4R ag barr
COCCNC(=O)C1(C)CCN(C(=O)C2(c3ccc(Cl)cc3)CCCC2)C1 (stereo unspecified)	.	5	.	.	.	0
O=C1CCc2cc(S(=O)(=O)Nc3ccccc3F)cc3c2N1CCC3	.	6	-4	i	i	-1
Oc1ccc(Cl)cc1Nc1nc(NCC2CCCO2)c2ccccc2n1 (stereo unspecified)	1	6	13	i	i	12*
C1=C(c2sc3ccccc3c2-c2ccc(OCCN3CCOCC3)cc2)CCCC1	88*	13	2	.	i	-1
Cc1sc2ncnc(N3CCC(C(=O)NNC(=O)COc4ccc(Br)cc4)CC3)c2c1C	-12	-4	-2	100*	i	-4
Cc1ccc(S(=O)(=O)c2ccc(C)cc2)cc1	-9	13	0	i	i	0
Cc1cc(NC(=O)CSc2nc3ccccc3c(=O)n2CCCC(=O)NCc2ccccc2)n[nH]1	-4	-10	.	i	i	2
CCCCNc1c(-c2ccc(OC)c(SC(C)CC)c2)nc2cnccn12 (stereo unspecified)	.	10	.	.	i	6
CCN(CC)S(=O)(=O)c1ccc(NC(=O)Cn2c(=O)oc3ccccc32)cc1	-19	13	-7	i	i	-2
Cc1ccc(-c2cn(-c3ccc(SC(F)F)cc3)c3[n+]2CCC3)cc1	.	5	82*	i	i	1
C=CCC[C@H](Cc1ccc(F)cc1)C(=O)OC[C@@H](Cc1c[nH]c2ccccc12)NC(=O)[C@@H](CC=C)CC(=O)N(CCO)Cc1ccccc1	79*	22	9	.	i	1
N/C(Cc1ccc(Cl)cc1)=N\OC(=O)c1ccc2ccccc2c1	-5	23	3	i	i	9.2*
O=C(CSc1ccc(-c2ccccn2)nn1)Nc1ccc(F)c(F)c1	4	5	2	i	i	-3
O=C(Nc1nccs1)c1sc2cc(Cl)ccc2c1Cl	54	1	22	i	i	10*
Cc1ccc(Cn2ccc(NC(=O)c3cc(-c4ccc(Br)cc4)on3)n2)cc1	11	1	.	i	i	0
O=C(Nc1ccc(N2CCOCC2)c(S(=O)(=O)Nc2ccccc2Cl)c1)c1ccccc1	.	6	17	.	i	0
COc1ccc(CCNS(=O)(=O)c2ccc(-n3cnnn3)c(OC)c2)cc1OC	1	-4	4	i	-31*	-3
O=C(Nc1nc(-c2ccccn2)cs1)c1ncc(Cl)c(Cl)c1Cl	-12	7	16	i	i	-2
CNc1nc(N)c([N+](=O)[O-])c(Nc2cccc(F)c2)n1	12	-2	94*	i	i	0
O=C(/C=C/c1ccc2c(c1)OCCCO2)c1ccccc1O	19	12	-4	i	i	3
Cc1csc2ncnc(NCCc3ccccn3)c12	-9	-6	79*	i	i	-2
c1ccc(-c2sc3ccccc3c2-c2ccc(OCCN3CCOCC3)cc2)cc1	86*	5	-8	.	i	0
CCn1cc(C(=O)NCC(OC)OC)c(=O)c2cc(S(=O)(=O)N(C)C3CCCCC3)ccc21	23	2	6	i	i	-2
O=C(C(Sc1ccccc1)c1ccccc1)N1CCN(c2ccccc2F)CC1 (stereo unspecified)	.	-1	90*	i	i	0
Cc1ccc(-n2c(SCC(=O)c3c(N)n(C)c(=O)n(C)c3=O)nc3sc4c(c3c2=O)CCCC4)c(C)c1	5	15	102*	i	i	0
CCCCNc1c(-c2ccc(OC)c(SC(C)CC)c2)nc2ccc(Cl)cn12 (stereo unspecified)	53	15	3	.	i	4
CS(=O)(=O)c1ccc(NC(=O)c2cccc(S(=O)(=O)N3CCN(Cc4ccccc4)CC3)c2)cc1	-6	7	2	i	i	-1
Cc1cccc(C)c1NC(=O)CN(C)C(=O)c1ccc(OCc2ccccc2)cc1	.	2	.	.	.	1
